The record followed here is ChEMBL document CHEMBL1148296, “Syntheses, calcium channel agonist-antagonist modulation activities, and nitric oxide release studies of nitrooxyalkyl 1,4-dihydro-2,6-dimethyl-3-nitro-4-(2,1,3-benzoxadiazol-4-yl)pyridine-5-carboxylate racemates, enantiomers, and diastereomers” (J Med Chem, 2004).

The species named for experiment [1] is Cavia porcellus. Kind of experiment: In vitro nitric oxide release incubated in the absence of N-acetyl-cysteamine in phosphate buffer. The class given is functional. A digest of the protocol:
(§1)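 Compound (0.0075 mmol) stirred under argon at 37 °C for 1 h in 0.1 M phosphate buffer pH 7.40/acetonitrile 1:1; line 6 with N-acetylcysteamine 1 equiv per ONO2, line 5 without. After air exposure, Griess reagent 10 min, A540; nitrite quantified against 3–24 µM NaNO2 standards; % NO from one ONO2, control without compound, n = 3.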

The species entered for experiment [2] is Cavia porcellus. Kind of experiment: In vitro nitric oxide release incubated in the presence of N-acetyl-cysteamine in phosphate buffer. The experiment is classed as functional. A digest of the protocol: as §1

`O=[N+]([O-])OCC(CO[N+](=O)[O-])O[N+](=O)[O-]` [NITROGLYCERIN]: the figures for the Release in the experiment listed under Cavia porcellus [1] and in the experiment filed under Cavia porcellus [2] were 0.18% and 5.3%, respectively.
